Test results reported in paper PMC10610910 (Science Advances, 2023).

How the values were obtained:
HSF2BP [1] = target: T1, HSF2BP (Homo sapiens, UniProt O75031); assay: Scanning force microscopy; type: physicochemical; conditions: SFM on mica, in air; HSF2BP at 12 nM
T1 sequence (O75031 1-334): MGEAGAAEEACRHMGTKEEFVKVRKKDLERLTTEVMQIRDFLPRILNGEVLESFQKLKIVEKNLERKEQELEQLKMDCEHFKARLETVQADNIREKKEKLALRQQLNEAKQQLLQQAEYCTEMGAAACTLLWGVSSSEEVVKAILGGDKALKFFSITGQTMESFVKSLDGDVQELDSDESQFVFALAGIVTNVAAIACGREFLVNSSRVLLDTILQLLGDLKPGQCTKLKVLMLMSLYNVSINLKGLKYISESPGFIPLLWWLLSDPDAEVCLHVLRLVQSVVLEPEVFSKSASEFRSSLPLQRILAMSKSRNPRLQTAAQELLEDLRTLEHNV
Outline: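 HSF2BP was diluted 10,000-fold to 12 nM in 25 mM tris-HCl pH 7.5, 250 mM NaCl, 5 mM β-mercaptoethanol. It was deposited for 30 s on freshly cleaved mica, rinsed with water, dried under filtered air, and imaged in air by SFM. Particle volume distributions were obtained by kernel density analysis.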

DNA = conditions: ref [23]; cited from earlier work
SEC-SAXS of free HSF2BP = type: physicochemical
Outline: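 Free HSF2BP was loaded at 6 mg/ml onto a BIOSEC 3 column in 25 mM tris-HCl pH 7.5, 250 mM NaCl, 5 mM β-mercaptoethanol, with synchrotron scattering recorded every second during elution. Curves across the elution peak were summed. P(r) was derived so that its Fourier transform fits the SAXS curve.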

endogenous Xenopus BRCA2 = conditions: Xenopus egg extract; ref [24]; cited from earlier work
[2] = SEC-MALS molecular mass / oligomeric state; type: physicochemical; conditions: 25 mM tris-HCl pH 7.5, 250 mM NaCl, 5 mM β-mercaptoethanol, n = 2
HSF2BP [3] = target: T1, HSF2BP; assay: Mass photometry; type: physicochemical; conditions: 25-100 nM
[4] = system: interstrand crosslink repair (pICL) in Xenopus egg extract; conditions: Xenopus and human HSF2BP, ref [24]; cited from earlier work
HeLa cells = type: cell-based, human; conditions: HeLa stably producing the protein; MMC, cisplatin, talazoparib
Outline: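 HeLa cells in DMEM with 10% fetal calf serum were stably co-transfected (PiggyBac) with GFP-HSF2BP and/or Flag-BRME1 variants, then selected with puromycin (1.5 μg/ml) and G418 (800 μg/ml) for 8 days; mixed populations were used. Seeded 100–1000 cells/well in technical duplicates, drugs added next day: MMC 2 h, cisplatin or talazoparib overnight. Coomassie-stained colonies counted on day 10.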

B1: HSF2BP: human HSF2BP, full-length wild type; GFP-HSF2BP in HeLa cells (protein)
chain: MGEAGAAEEACRHMGTKEEFVKVRKKDLERLTTEVMQIRDFLPRILNGEVLESFQKLKIVEKNLERKEQELEQLKMDCEHFKARLETVQADNIREKKEKLALRQQLNEAKQQLLQQAEYCTEMGAAACTLLWGVSSSEEVVKAILGGDKALKFFSITGQTMESFVKSLDGDVQELDSDESQFVFALAGIVTNVAAIACGREFLVNSSRVLLDTILQLLGDLKPGQCTKLKVLMLMSLYNVSINLKGLKYISESPGFIPLLWWLLSDPDAEVCLHVLRLVQSVVLEPEVFSKSASEFRSSLPLQRILAMSKSRNPRLQTAAQELLEDLRTLEHNV
modifications: left off: His6, end not stated, cleaved
particle volume, larger peak (HSF2BP [1]): ~190 nm^3
particle volume, smaller peak (HSF2BP [1]): around 95 nm^3
affinity for DNA, in words (DNA): no detectable affinity for DNA
maximal distance (SEC-SAXS of free HSF2BP; P(r)): 250 Å
molar mass (I(0)) (SEC-SAXS of free HSF2BP; protein ~50 to 60 μM, pH 7.5, 293.15 K): 156 ± 21 kDa
effect on BRCA2, in words (endogenous Xenopus BRCA2): leads to DNA crosslink-dependent proteasomal degradation of BRCA2
apparent molar mass [2]: 136 ± 7 kDa
effect on / state of HSF2BP oligomers, in words (HSF2BP [3]): at 25 nM, it is a mix of dimers and tetramers
effect on crosslink repair, in words [4]: inhibit replication-dependent restoration of the genetic information at the crosslink
effect on cell resistance to DNA damage, in words (HeLa cells): sensitized cells to DNA damage
